Results from ChEMBL document CHEMBL3779892, “Increasing the binding affinity of VEGFR-2 inhibitors by extending their hydrophobic interaction with the active site: Design, synthesis and biological evaluation of 1-substituted-4-(4-methoxybenzyl)phthalazine derivatives” (Eur J Med Chem, 2016).

Legend:
Assay type in all cases: functional
[1] = system: MDA-MB-468; assay: Growth inhibition of human MDA-MB-468 cells at 10 uM after 48 hrs by sulforhodamine B assay; details: MDA-MB-468, 48 h, read-out: GI
Outline: (§1)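 Run at NCI on the 60-line panel. Cells grown in RPMI 1640 with 5% FBS and 2 mM L-glutamine, plated at 5000–40,000 cells/well by doubling time, and held 24 h at 37 °C before dosing. Drug (DMSO stock) given at a single final 10 µM in triplicate wells for 48 h. Adherent cells fixed with cold TCA (10% final), suspension cells with 16% TCA. SRB stain read at 515 nm. Percent growth from Tz, C and Ti.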

[2] = system: MDA-MB-231; assay: Growth inhibition of human MDA-MB-231 cells at 10 uM after 48 hrs by sulforhodamine B assay; details: MDA-MB-231, 48 h, read-out: GI; outline: as §1
[3] = system: CCRF-CEM; assay: Growth inhibition of human CCRF-CEM cells at 10 uM after 48 hrs by sulforhodamine B assay; details: read-out: GI; outline: as §1
[4] = system: SR; assay: Growth inhibition of human SR cells at 10 uM after 48 hrs by sulforhodamine B assay; details: read-out: GI
Outline: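 NCI-60 screen. Cells were grown in RPMI 1640 with 5% FBS and 2 mM L-glutamine, plated at 5000–40,000 cells/well and held 24 h at 37 °C, 5% CO2. Single 10 µM final dose from DMSO stock, triplicate wells, 48 h. Settled cells were fixed with 80% TCA (16% final) and stained with 0.4% SRB. Dye was solubilized in 10 mM Tris and read at 515 nm. Growth was calculated against time-zero and untreated wells.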

[5] = system: A549; assay: Growth inhibition of human A549 cells at 10 uM after 48 hrs by sulforhodamine B assay; details: A549, 48 h, read-out: GI; outline: as §1
[6] = Growth inhibition of human HOP92 cells at 10 uM after 48 hrs by sulforhodamine B assay; details: HOP-92, 48 h, read-out: GI; outline: as §1
[7] = system: NCI-H226; assay: Growth inhibition of human NCI-H226 cells at 10 uM after 48 hrs by sulforhodamine B assay; details: NCI-H226, 48 h, read-out: GI; outline: as §1
[8] = system: NCI-H23; assay: Growth inhibition of human NCI-H23 cells at 10 uM after 48 hrs by sulforhodamine B assay; details: NCI-H23, 48 h, read-out: GI; outline: as §1
[9] = system: NCI-H460; assay: Growth inhibition of human NCI-H460 cells at 10 uM after 48 hrs by sulforhodamine B assay; details: NCI-H460, 48 h, read-out: GI; outline: as §1
[10] = system: NCI-H522; assay: Growth inhibition of human NCI-H522 cells at 10 uM after 48 hrs by sulforhodamine B assay; details: NCI-H522, 48 h, read-out: GI; outline: as §1
[11] = Growth inhibition of human HCT116 cells at 10 uM after 48 hrs by sulforhodamine B assay; details: HCT-116, 48 h, read-out: GI; outline: as §1
[12] = Growth inhibition of human HCT15 cells at 10 uM after 48 hrs by sulforhodamine B assay; details: HCT-15, 48 h, read-out: GI; outline: as §1
[13] = system: HT-29; assay: Growth inhibition of human HT-29 cells at 10 uM after 48 hrs by sulforhodamine B assay; details: HT-29, 48 h, read-out: GI; outline: as §1
[14] = Growth inhibition of human SW620 cells at 10 uM after 48 hrs by sulforhodamine B assay; details: SW-620, 48 h, read-out: GI
Outline: (§2)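 NCI-60 panel, adherent cells grown in RPMI 1640 with 5% FBS and 2 mM L-glutamine, plated at 5000–40,000 cells/well and preincubated 24 h at 37 °C, 5% CO2. 10 µM final compound from DMSO stock, triplicate wells, 48 h. Fixed with cold TCA (10% final, 60 min, 4 °C) and stained with 0.4% SRB. Absorbance read at 515 nm; growth calculated against time-zero and control wells.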

[15] = Growth inhibition of human SF268 cells at 10 uM after 48 hrs by sulforhodamine B assay; details: SF-268, 48 h, read-out: GI; outline: as §1
[16] = Growth inhibition of human SNB19 cells at 10 uM after 48 hrs by sulforhodamine B assay; details: SNB-19, 48 h, read-out: GI; outline: as §1
[17] = system: U-251; assay: Growth inhibition of human U251 cells at 10 uM after 48 hrs by sulforhodamine B assay; details: U-251, 48 h, read-out: GI; outline: as §2
[18] = Growth inhibition of human LOXIMVI cells at 10 uM after 48 hrs by sulforhodamine B assay; details: LOX IMVI, read-out: GI; outline: as §1
[19] = system: Malme-3M; assay: Growth inhibition of human MALME-3M cells at 10 uM after 48 hrs by sulforhodamine B assay; details: read-out: GI; outline: as §1
[20] = system: M14; assay: Growth inhibition of human M14 cells at 10 uM after 48 hrs by sulforhodamine B assay; details: M14, 48 h, read-out: GI; outline: as §1
[21] = system: MDA-MB-435; assay: Growth inhibition of human MDA-MB-435 cells at 10 uM after 48 hrs by sulforhodamine B assay; details: MDA-MB-435, 48 h, read-out: GI; outline: as §1
[22] = system: SK-MEL-5; assay: Growth inhibition of human SK-MEL-5 cells at 10 uM after 48 hrs by sulforhodamine B assay; details: SK-MEL-5, 48 h, read-out: GI; outline: as §1
[23] = Growth inhibition of human OVCAR3 cells at 10 uM after 48 hrs by sulforhodamine B assay; details: OVCAR-3, 48 h, read-out: GI; outline: as §1
[24] = Growth inhibition of human OVCAR5 cells at 10 uM after 48 hrs by sulforhodamine B assay; details: OVCAR-5, 48 h, read-out: GI; outline: as §1
[25] = Growth inhibition of human OVCAR8 cells at 10 uM after 48 hrs by sulforhodamine B assay; details: OVCAR-8, 48 h, read-out: GI; outline: as §1
[26] = Growth inhibition of human SKOV3 cells at 10 uM after 48 hrs by sulforhodamine B assay; details: SK-OV-3, 48 h, read-out: GI; outline: as §1
[27] = system: A498; assay: Growth inhibition of human A498 cells at 10 uM after 48 hrs by sulforhodamine B assay; details: A498, 48 h, read-out: GI; outline: as §1
[28] = system: ACHN; assay: Growth inhibition of human ACHN cells at 10 uM after 48 hrs by sulforhodamine B assay; details: read-out: GI; outline: as §1
[29] = Growth inhibition of human Caki1 cells at 10 uM after 48 hrs by sulforhodamine B assay; details: CAKI-1, 48 h, read-out: GI; outline: as §1
[30] = Growth inhibition of human RXF393 cells at 10 uM after 48 hrs by sulforhodamine B assay; details: RXF 393, 48 h, read-out: GI; outline: as §1
[31] = system: SN12C; assay: Growth inhibition of human SN12C cells at 10 uM after 48 hrs by sulforhodamine B assay; details: read-out: GI; outline: as §1
[32] = Growth inhibition of human UO31 cells at 10 uM after 48 hrs by sulforhodamine B assay; details: UO-31, 48 h, read-out: GI; outline: as §2
[33] = Growth inhibition of human PC3 cells at 10 uM after 48 hrs by sulforhodamine B assay; details: PC-3, 48 h, read-out: GI; outline: as §1
[34] = Growth inhibition of human Hs 578T cells at 10 uM after 48 hrs by sulforhodamine B assay; details: read-out: GI; outline: as §1

SMILES | inhibition of growth at 10 µM [1] [%] | inhibition of growth at 10 µM [2] [%] | inhibition of growth at 10 µM [3] [%] | inhibition of growth at 10 µM [4] [%] | inhibition of growth at 10 µM [5] [%] | inhibition of growth at 10 µM [6] [%] | inhibition of growth at 10 µM [7] [%] | inhibition of growth at 10 µM [8] [%] | inhibition of growth at 10 µM [9] [%] | inhibition of growth at 10 µM [10] [%] | inhibition of growth at 10 µM [11] [%] | inhibition of growth at 10 µM [12] [%] | inhibition of growth at 10 µM [13] [%] | inhibition of growth at 10 µM [14] [%] | inhibition of growth at 10 µM [15] [%] | inhibition of growth at 10 µM [16] [%] | inhibition of growth at 10 µM [17] [%] | inhibition of growth at 10 µM [18] [%] | inhibition of growth at 10 µM [19] [%] | inhibition of growth at 10 µM [20] [%] | further results
COc1ccc(Cc2nnc(Nc3ccc(NC(=O)Nc4ccccc4)cc3)c3ccccc23)cc1 | < 30 | 31 | 34 | < 30 | < 30 | < 30 | < 30 | < 30 | < 30 | 48 | 35 | < 30 | < 30 | < 30 | < 30 | < 30 | 32 | < 30 | < 30 | < 30 | inhibition of growth at 10 µM [21]: < 30%; inhibition of growth at 10 µM [22]: < 30%; inhibition of growth at 10 µM [23]: < 30%; inhibition of growth at 10 µM [24]: < 30%; inhibition of growth at 10 µM [25]: < 30%; inhibition of growth at 10 µM [26]: < 30%; inhibition of growth at 10 µM [27]: < 30%; inhibition of growth at 10 µM [28]: < 30%; inhibition of growth at 10 µM [29]: < 30%; inhibition of growth at 10 µM [30]: 49%; inhibition of growth at 10 µM [31]: < 30%; inhibition of growth at 10 µM [32]: < 30%; inhibition of growth at 10 µM [33]: 30%; inhibition of growth at 10 µM [34]: 33%
COc1ccc(Cc2nnc(Nc3ccc(NC(=O)Nc4cccc(C(F)(F)F)c4)cc3)c3ccccc23)cc1 | < 30 | < 30 | 35 | 34 | 35 | < 30 | < 30 | < 30 | < 30 | 56 | 42 | < 30 | < 30 | < 30 | < 30 | 30 | 30 | < 30 | < 30 | 30 | inhibition of growth at 10 µM [21]: < 30%; inhibition of growth at 10 µM [22]: < 30%; inhibition of growth at 10 µM [23]: < 30%; inhibition of growth at 10 µM [24]: < 30%; inhibition of growth at 10 µM [25]: < 30%; inhibition of growth at 10 µM [26]: < 30%; inhibition of growth at 10 µM [27]: < 30%; inhibition of growth at 10 µM [28]: 41%; inhibition of growth at 10 µM [29]: < 30%; inhibition of growth at 10 µM [30]: 50%; inhibition of growth at 10 µM [31]: < 30%; inhibition of growth at 10 µM [32]: < 30%; inhibition of growth at 10 µM [33]: 36%; inhibition of growth at 10 µM [34]: 34%
